Data on four molecules can be found in ChEMBL document CHEMBL4145682, “An Affinity-Based Probe for the Human Adenosine A2A Receptor” (J Med Chem, 2018).

The structures appear in SMILES notation. Calls of active or inactive are those of the source. The calls are words filed in the database; no cut-off is given here.

Test [1] deals with T1, Adenosine receptor A2a (Homo sapiens, UniProt P29274). As to the kind of experiment: Covalent binding to human A2AR (1 to 316 residues) expressed in Pichia pastoris SMD1168 cell membranes assessed as radioligand binding level pre-incubated at 1.5 to 5 nM followed by compound wash out before [3H]ZM241385 addition (reference value: 65 +/- 2%).
T1 sequence (P29274 whole entry, the tested form may be a part): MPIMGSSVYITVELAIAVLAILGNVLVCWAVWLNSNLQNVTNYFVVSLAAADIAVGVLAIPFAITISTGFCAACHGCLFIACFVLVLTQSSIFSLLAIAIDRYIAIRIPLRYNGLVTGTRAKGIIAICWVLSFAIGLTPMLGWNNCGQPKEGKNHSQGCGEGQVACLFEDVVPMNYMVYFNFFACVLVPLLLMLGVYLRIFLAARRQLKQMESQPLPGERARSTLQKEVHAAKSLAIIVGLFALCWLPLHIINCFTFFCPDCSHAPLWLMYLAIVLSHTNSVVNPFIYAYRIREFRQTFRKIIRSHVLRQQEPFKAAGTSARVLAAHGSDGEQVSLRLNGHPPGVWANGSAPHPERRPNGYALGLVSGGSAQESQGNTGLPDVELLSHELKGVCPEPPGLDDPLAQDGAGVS
In test [2] the target is T1, Adenosine receptor A2a. The test can be described thus: Photoaffinity labelling of N-terminal FLAG-tagged and C-terminal His-tagged human adenosine A2A receptor expressed in HEK293 cell membranes at 1 uM incubated for 1 hr by SDS PAGE and Western blot analysis based affinity-based protein labeling assay. The procedure, abridged: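 Membranes (1 mg/mL in 50 mM Tris-HCl pH 7.4) came from HEK293 transiently transfected 48 h with FLAG-hA2AR-His. Incubated with probe (0.1–3 μM) or 1% DMSO for 1 h at room temperature. Click at room temperature for 1 h, with CuSO4 added last: 4.4 μM Cy3-azide, 33 mM ascorbate, 1.1 mM THPTA, 5.6 mM CuSO4. Denatured 30 min at 37°C. Read-out: in-gel fluorescence, with anti-FLAG Western blot (~50 kDa).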
Background: A western blot detects proteins with antibodies after separation by electrophoresis.

Test [3] has as its target T1, Adenosine receptor A2a. The test can be described thus: Photoaffinity labelling of purified human A2AR (1 to 316 residues) by Western blot analysis. The procedure, abridged:
(§1)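 His-tagged hA2AR (residues 1–316) from Pichia pastoris was purified by HisTrap, diluted to 0.1 mg/mL in 25 mM HEPES pH 7.5, 100 mM NaCl, 10 μM LMNG. Incubated with probe at a range of concentrations or 1% DMSO for 1 h on ice. CuAAC click on ice, 1 h: 5.6 mM CuSO4, 33 mM ascorbate, 1.1 mM THPTA, 4.4 μM Cy3-azide. Read-out: SDS-PAGE in-gel fluorescence of the ~47 kDa band, normalized to anti-His immunoblot. pEC50 fitted; three experiments.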

The target of test [4] is T1, Adenosine receptor A2a. The test can be described thus: Potency shift, difference in pKi for displacement of [3H]ZM241385 human A2AR (1 to 316 residues) expressed in Pichia pastoris SMD1168 cell membranes incubated for 0.5 hrs to pKi for displacement of [3H]ZM241385 human A2AR (1 to 316 residues) expressed in Pichia pastoris SMD1168 cell membranes incubated for 3 hrs. On the technique in general: In a radioligand displacement assay an active substance lowers the binding of a labelled ligand.

Test [5] addresses T1, Adenosine receptor A2a. As to the kind of experiment: Photoaffinity labelling of purified human A2AR (1 to 316 residues) by SDS-PAGE analaysis. The procedure, abridged: as §1
The species entered for a further test is Homo sapiens. As to the kind of experiment: Selectivity for human A2AR (1 to 316 residues) expressed in Pichia pastoris SMD1168 cell membranes over human A3AR.
Test [6] has as its target T1, Adenosine receptor A2a. As to the kind of experiment: Photoaffinity labelling of purified human A2AR (1 to 316 residues) by SDS-PAGE analaysis pretreated with 10 uM ZM241385 followed by compound addition at 1 uM by competitive labeling assay. The procedure, abridged: (§2)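 Purified hA2AR (0.1 mg/mL) was preincubated 1 h on ice with 10 μM competitor or 1% DMSO. Then labeled with 1 μM probe for 0.5 h on ice. CuAAC with Cy3-azide followed, then SDS-PAGE in-gel fluorescence normalized to anti-His immunoblot. Three experiments; Student's t-test.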

Test [7] concerns the target T1, Adenosine receptor A2a. The test can be described thus: Photoaffinity labelling of purified human A2AR (1 to 316 residues) by SDS-PAGE analaysis pretreated with 10 uM LUF7445 followed by compound addition at 1 uM by competitive labeling assay. The procedure, abridged: as §2
Test [8] deals with T1, Adenosine receptor A2a. The test can be described thus: Displacement of [3H]ZM241385 human A2AR […] expressed in […] cell membranes incubated for 0.5 hrs. The gist of the method: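 HEK293 cell membranes stably expressing hA2AR, 10 μg protein per tube. Buffer 25 mM Tris-HCl pH 7.4, 5 mM MgCl2, 0.1% CHAPS. [3H]ZM241385 displaced by increasing compound concentrations at 25°C for 0.5 h (standard) or 3 h. Nonspecific binding defined with 100 µM NECA. Stopped by GF/B filtration and scintillation counting. Apparent pKi, means ± SEM of three experiments in duplicate. Shift = pKi(3h) − pKi(0.5h).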

Test [9] deals with T1, Adenosine receptor A2a. As to the kind of experiment: Displacement of [3H]ZM241385 human A2AR (1 to 316 residues) expressed in Pichia pastoris SMD1168 cell membranes.

The term EC50 denotes the midpoint of the concentration-response curve. A higher EC50 goes with weaker potency. A word on the Ki: it is the equilibrium dissociation constant of an inhibitor or competing ligand from its target.

Turning to `C#CCN(CCCCCNc1nc(N)n2nc(-c3ccco3)nc2n1)C(=O)c1ccc(S(=O)(=O)F)cc1`, the Activity at Adenosine receptor A2a [1] was 43%; on Adenosine receptor A2a [5], “Dose-dependent effect”. The result on Adenosine receptor A2a [2] and on Adenosine receptor A2a [3] was Active. The fold change (FC) on Adenosine receptor A2a [4] was 0.41. In addition, the EC50 at Adenosine receptor A2a [5] was 794 nM. The Selectivity ratio in the test filed under Homo sapiens is less than 10. In addition, the outcome at Adenosine receptor A2a [6] and at Adenosine receptor A2a [7] was inactive. In addition, the Ki on Adenosine receptor A2a [8] is 3.89 nM. For the same molecule, on Adenosine receptor A2a [9], the inhibition result was “Dose-dependent effect”.

Turning to `Nc1nc(NCCCCNC(=O)c2ccc(S(=O)(=O)F)cc2)nc2nc(-c3ccco3)nn12`, the fold change (FC) on Adenosine receptor A2a [4] amounted to 0.85. Further, at Adenosine receptor A2a [8], the Ki is 6.31 nM and the inhibition result is “Dose-dependent effect”. In addition, at Adenosine receptor A2a [9], the inhibition entry was “Dose-dependent effect”.

Turning to `Nc1nc(NCCCNC(=O)c2ccc(S(=O)(=O)F)cc2)nc2nc(-c3ccco3)nn12`, the fold change (FC) on Adenosine receptor A2a [4] was 0.72. On Adenosine receptor A2a [8], this molecule had an inhibition constant (Ki) of 5.37 nM.

`Nc1nc(NCCCCCNC(=O)c2ccc(S(=O)(=O)F)cc2)nc2nc(-c3ccco3)nn12`: on Adenosine receptor A2a [4], the fold change (FC) is 0.65. This molecule also showed a Ki at Adenosine receptor A2a [8] of 2.75 nM. Moreover, the inhibition result on Adenosine receptor A2a [8] and on Adenosine receptor A2a [9] was “Dose-dependent effect” in each case.
